Experimental data published in ChEMBL document CHEMBL3407470, “Synthesis, biological evaluation and 3D-QSAR studies of novel 5-phenyl-1H-pyrazol cinnamamide derivatives as novel antitubulin agents” (Eur J Med Chem, 2015).

Biological target: Tubulin (Bos taurus, UniProt Q6B856+Q862L2+Q862F3)
Test: Inhibition of bovine brain tubulin polymerization incubated for 20 mins by spectrophotometry
Details: not given

Point of comparison: O=C(/C=C/c1ccc(F)cc1)Nc1cc(-c2ccccc2)[nH]n1, IC50 1850 nM. Against it:
- O=C(/C=C/c1ccccc1)Nc1cc(-c2ccc(Br)cc2)[nH]n1 — within 1.5-fold, 2550 nM
- Cc1ccc(-c2cc(NC(=O)/C=C/c3ccc(F)cc3)n[nH]2)cc1 — within 1.5-fold, 1920 nM
- Cc1ccc(-c2cc(NC(=O)/C=C/c3ccc(C(F)(F)F)cc3)n[nH]2)cc1 — within 1.5-fold, 1530 nM
- COc1ccc(/C=C/C(=O)Nc2cc(-c3ccc(Br)cc3)[nH]n2)cc1 — within 1.5-fold, 1350 nM
- O=C(/C=C/c1ccc(C(F)(F)F)cc1)Nc1cc(-c2ccc(Br)cc2)[nH]n1 — 1.8-fold lower, 1020 nM
- Cc1ccc(/C=C/C(=O)Nc2cc(-c3ccccc3)[nH]n2)cc1 — 1.6-fold higher, 3020 nM
- COc1ccc(/C=C/C(=O)Nc2cc(-c3ccc(C)cc3)[nH]n2)cc1 — within 1.5-fold, 1760 nM
- O=C(/C=C/c1ccc(Br)cc1)Nc1cc(-c2ccccc2)[nH]n1 — within 1.5-fold, 2360 nM
- Cc1ccc(-c2cc(NC(=O)/C=C/c3ccc(Cl)cc3)n[nH]2)cc1 — within 1.5-fold, 2150 nM
- O=C(/C=C/c1ccc(Cl)cc1)Nc1cc(-c2ccccc2)[nH]n1 — within 1.5-fold, 2060 nM
- O=C(/C=C/c1ccc(Br)cc1)Nc1cc(-c2ccc(Br)cc2)[nH]n1 — within 1.5-fold, 2140 nM
- O=C(/C=C/c1ccc([N+](=O)[O-])cc1)Nc1cc(-c2ccc(Br)cc2)[nH]n1 — within 1.5-fold, 1240 nM

Point of comparison: O=C(/C=C/c1ccc(Br)cc1)Nc1cc(-c2ccccc2)[nH]n1, pIC50 5.627. Against it:
- O=C(/C=C/c1ccccc1)Nc1cc(-c2ccc(Br)cc2)[nH]n1 — within 0.2 log units, 5.593
- Cc1ccc(-c2cc(NC(=O)/C=C/c3ccc(F)cc3)n[nH]2)cc1 — within 0.2 log units, 5.717
- Cc1ccc(-c2cc(NC(=O)/C=C/c3ccc(C(F)(F)F)cc3)n[nH]2)cc1 — within 0.2 log units, 5.815
- COc1ccc(/C=C/C(=O)Nc2cc(-c3ccc(Br)cc3)[nH]n2)cc1 — higher, 5.87
- O=C(/C=C/c1ccc(C(F)(F)F)cc1)Nc1cc(-c2ccc(Br)cc2)[nH]n1 — higher, 5.991
- Cc1ccc(/C=C/C(=O)Nc2cc(-c3ccccc3)[nH]n2)cc1 — within 0.2 log units, 5.52
- COc1ccc(/C=C/C(=O)Nc2cc(-c3ccc(C)cc3)[nH]n2)cc1 — within 0.2 log units, 5.754
- O=C(/C=C/c1ccc(F)cc1)Nc1cc(-c2ccccc2)[nH]n1 — within 0.2 log units, 5.733
- Cc1ccc(-c2cc(NC(=O)/C=C/c3ccc(Cl)cc3)n[nH]2)cc1 — within 0.2 log units, 5.668
- O=C(/C=C/c1ccc(Cl)cc1)Nc1cc(-c2ccccc2)[nH]n1 — within 0.2 log units, 5.686
- O=C(/C=C/c1ccc(Br)cc1)Nc1cc(-c2ccc(Br)cc2)[nH]n1 — within 0.2 log units, 5.67
- O=C(/C=C/c1ccc([N+](=O)[O-])cc1)Nc1cc(-c2ccc(Br)cc2)[nH]n1 — higher, 5.907

Test system: MCF7
Test: Induction of cell cycle arrest in human MCF7 cells assessed as accumulation at G2/M phase after 24 hrs by flow cytometry
Format: functional, cell-based
Details: not given
Outline: (§1)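 MCF-7 cells exposed 24 h to the compound at 1 and 2 μg/mL. Phase distribution (G0/G1, S, G2/M) was measured by flow cytometry and reported as percentage of cells in each phase.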

In the case of O=C(/C=C/c1ccc(C(F)(F)F)cc1)Nc1cc(-c2ccc(Br)cc2)[nH]n1, the Activity is reported as “Dose-dependent effect”.

Test system: MCF7
Test: Induction of cell cycle arrest in human MCF7 cells assessed as accumulation at S phase at 2 ug/ml after 24 hrs by flow cytometry (reference value: 14.58%)
Format: functional
Details: not given
Outline: as §1

Molecule O=C(/C=C/c1ccc(C(F)(F)F)cc1)Nc1cc(-c2ccc(Br)cc2)[nH]n1 has an Activity of 16.28%.

Test system: MCF7
Test: Antiproliferative activity against human MCF7 cells after 48 hrs by MTT assay
Format: functional, cell-based
Details: MCF7, 48 h
Outline: (§2)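 Cells grown to log phase in RPMI 1640 with 10% FBS, seeded at 2×10^4 cells/mL and allowed 24 h at 37 °C, 5% CO₂ before treatment. Compounds at pre-set concentrations, colchicine and CA-4 as references, exposed 48 h. MTT added (2.5 mg/mL in PBS) for 4 h, then SDS/isobutyl alcohol/HCl extraction overnight; OD at 570 nm. Triplicate wells per concentration; values averaged from at least three separate runs.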

Point of comparison: Cc1ccc(-c2cc(NC(=O)/C=C/c3ccc(Cl)cc3)n[nH]2)cc1, IC50 1190 nM. Against it:
- O=C(/C=C/c1ccccc1)Nc1cc(-c2ccc(Br)cc2)[nH]n1 — within 1.5-fold, 1120 nM
- Cc1ccc(-c2cc(NC(=O)/C=C/c3ccc(F)cc3)n[nH]2)cc1 — within 1.5-fold, 950 nM
- Cc1ccc(-c2cc(NC(=O)/C=C/c3ccc(C(F)(F)F)cc3)n[nH]2)cc1 — 1.7-fold lower, 720 nM
- COc1ccc(/C=C/C(=O)Nc2cc(-c3ccc(Br)cc3)[nH]n2)cc1 — 2-fold lower, 590 nM
- O=C(/C=C/c1ccc(C(F)(F)F)cc1)Nc1cc(-c2ccc(Br)cc2)[nH]n1 — 3.4-fold lower, 350 nM
- Cc1ccc(/C=C/C(=O)Nc2cc(-c3ccccc3)[nH]n2)cc1 — within 1.5-fold, 1780 nM
- COc1ccc(/C=C/C(=O)Nc2cc(-c3ccc(C)cc3)[nH]n2)cc1 — within 1.5-fold, 860 nM
- O=C(/C=C/c1ccc(F)cc1)Nc1cc(-c2ccccc2)[nH]n1 — within 1.5-fold, 840 nM
- O=C(/C=C/c1ccc(Br)cc1)Nc1cc(-c2ccccc2)[nH]n1 — within 1.5-fold, 1240 nM
- O=C(/C=C/c1ccc(Cl)cc1)Nc1cc(-c2ccccc2)[nH]n1 — within 1.5-fold, 970 nM
- O=C(/C=C/c1ccc(Br)cc1)Nc1cc(-c2ccc(Br)cc2)[nH]n1 — within 1.5-fold, 920 nM
- O=C(/C=C/c1ccc([N+](=O)[O-])cc1)Nc1cc(-c2ccc(Br)cc2)[nH]n1 — 2.1-fold lower, 560 nM

Test system: MCF7
Test: Induction of cell cycle arrest in human MCF7 cells assessed as accumulation at S phase at 1 ug/ml after 24 hrs by flow cytometry (reference value: 14.58%)
Format: functional
Details: not given
Outline: as §1

O=C(/C=C/c1ccc(C(F)(F)F)cc1)Nc1cc(-c2ccc(Br)cc2)[nH]n1 gave an Activity of 18.46%.

Test system: MCF7
Test: Induction of cell cycle arrest in human MCF7 cells assessed as accumulation at G2/M phase at 2 ug/ml after 24 hrs by flow cytometry (reference value: 25.67%)
Format: functional
Details: not given
Outline: as §1

Molecule O=C(/C=C/c1ccc(C(F)(F)F)cc1)Nc1cc(-c2ccc(Br)cc2)[nH]n1 has an Activity of 76.95%.

Test system: MCF7
Test: Induction of cell cycle arrest in human MCF7 cells assessed as accumulation at G2/M phase at 1 ug/ml after 24 hrs by flow cytometry (reference value: 25.67%)
Format: functional
Details: not given
Outline: as §1

With O=C(/C=C/c1ccc(C(F)(F)F)cc1)Nc1cc(-c2ccc(Br)cc2)[nH]n1 the Activity was 45.55%.

Test system: MCF7
Test: Induction of cell cycle arrest in human MCF7 cells assessed as accumulation at G0/G1 phase at 2 ug/ml after 24 hrs by flow cytometry (reference value: 59.75%)
Format: functional
Details: not given
Outline: as §1

Molecule O=C(/C=C/c1ccc(C(F)(F)F)cc1)Nc1cc(-c2ccc(Br)cc2)[nH]n1 has an Activity of 6.77%.

Test system: A549
Test: Antiproliferative activity against human A549 cells after 48 hrs by MTT assay
Format: functional, cell-based
Details: A549, 48 h
Outline: as §2

Point of comparison: COc1ccc(/C=C/C(=O)Nc2cc(-c3ccc(C)cc3)[nH]n2)cc1, IC50 1190 nM. Against it:
- O=C(/C=C/c1ccccc1)Nc1cc(-c2ccc(Br)cc2)[nH]n1 — within 1.5-fold, 1440 nM
- Cc1ccc(-c2cc(NC(=O)/C=C/c3ccc(F)cc3)n[nH]2)cc1 — within 1.5-fold, 1250 nM
- Cc1ccc(-c2cc(NC(=O)/C=C/c3ccc(C(F)(F)F)cc3)n[nH]2)cc1 — within 1.5-fold, 1020 nM
- COc1ccc(/C=C/C(=O)Nc2cc(-c3ccc(Br)cc3)[nH]n2)cc1 — within 1.5-fold, 820 nM
- O=C(/C=C/c1ccc(C(F)(F)F)cc1)Nc1cc(-c2ccc(Br)cc2)[nH]n1 — 1.9-fold lower, 620 nM
- Cc1ccc(/C=C/C(=O)Nc2cc(-c3ccccc3)[nH]n2)cc1 — within 1.5-fold, 1770 nM
- O=C(/C=C/c1ccc(F)cc1)Nc1cc(-c2ccccc2)[nH]n1 — within 1.5-fold, 1220 nM
- O=C(/C=C/c1ccc(Br)cc1)Nc1cc(-c2ccccc2)[nH]n1 — within 1.5-fold, 1460 nM
- Cc1ccc(-c2cc(NC(=O)/C=C/c3ccc(Cl)cc3)n[nH]2)cc1 — within 1.5-fold, 1490 nM
- O=C(/C=C/c1ccc(Cl)cc1)Nc1cc(-c2ccccc2)[nH]n1 — within 1.5-fold, 1390 nM
- O=C(/C=C/c1ccc(Br)cc1)Nc1cc(-c2ccc(Br)cc2)[nH]n1 — within 1.5-fold, 1360 nM
- O=C(/C=C/c1ccc([N+](=O)[O-])cc1)Nc1cc(-c2ccc(Br)cc2)[nH]n1 — 1.6-fold lower, 740 nM

Test system: not listed separately
Test: Antiproliferative activity against mouse B16F10 cells after 48 hrs by MTT assay
Format: functional, cell-based
Details: B16-F10, 48 h
Outline: as §2

Point of comparison: O=C(/C=C/c1ccccc1)Nc1cc(-c2ccc(Br)cc2)[nH]n1, IC50 1270 nM. Against it:
- Cc1ccc(-c2cc(NC(=O)/C=C/c3ccc(F)cc3)n[nH]2)cc1 — within 1.5-fold, 1430 nM
- Cc1ccc(-c2cc(NC(=O)/C=C/c3ccc(C(F)(F)F)cc3)n[nH]2)cc1 — within 1.5-fold, 1210 nM
- COc1ccc(/C=C/C(=O)Nc2cc(-c3ccc(Br)cc3)[nH]n2)cc1 — 1.6-fold lower, 770 nM
- O=C(/C=C/c1ccc(C(F)(F)F)cc1)Nc1cc(-c2ccc(Br)cc2)[nH]n1 — 2.2-fold lower, 570 nM
- Cc1ccc(/C=C/C(=O)Nc2cc(-c3ccccc3)[nH]n2)cc1 — within 1.5-fold, 1680 nM
- COc1ccc(/C=C/C(=O)Nc2cc(-c3ccc(C)cc3)[nH]n2)cc1 — within 1.5-fold, 1370 nM
- O=C(/C=C/c1ccc(F)cc1)Nc1cc(-c2ccccc2)[nH]n1 — within 1.5-fold, 1250 nM
- O=C(/C=C/c1ccc(Br)cc1)Nc1cc(-c2ccccc2)[nH]n1 — within 1.5-fold, 1380 nM
- Cc1ccc(-c2cc(NC(=O)/C=C/c3ccc(Cl)cc3)n[nH]2)cc1 — within 1.5-fold, 1520 nM
- O=C(/C=C/c1ccc(Cl)cc1)Nc1cc(-c2ccccc2)[nH]n1 — the same, 1270 nM
- O=C(/C=C/c1ccc(Br)cc1)Nc1cc(-c2ccc(Br)cc2)[nH]n1 — within 1.5-fold, 1280 nM
- O=C(/C=C/c1ccc([N+](=O)[O-])cc1)Nc1cc(-c2ccc(Br)cc2)[nH]n1 — 2-fold lower, 630 nM

Test system: MCF7
Test: Induction of cell cycle arrest in human MCF7 cells assessed as accumulation at G0/G1 phase at 1 ug/ml after 24 hrs by flow cytometry (reference value: 59.75%)
Format: functional
Details: not given
Outline: as §1

O=C(/C=C/c1ccc(C(F)(F)F)cc1)Nc1cc(-c2ccc(Br)cc2)[nH]n1 gave an Activity of 35.99%.
